Tests used:
[1] = target: T1, OATP1B1 (Homo sapiens, UniProt Q9Y6L6); assay: Drug uptake by human hepatic OATP1B1 transporter expressed in HEK293 cells at 10 uM relative to wild type HEK293 cells; type: ADME, cell-based; conditions: HEK293 cells expressing OATP1B1, read-out: FC
T1 sequence (Q9Y6L6 whole entry): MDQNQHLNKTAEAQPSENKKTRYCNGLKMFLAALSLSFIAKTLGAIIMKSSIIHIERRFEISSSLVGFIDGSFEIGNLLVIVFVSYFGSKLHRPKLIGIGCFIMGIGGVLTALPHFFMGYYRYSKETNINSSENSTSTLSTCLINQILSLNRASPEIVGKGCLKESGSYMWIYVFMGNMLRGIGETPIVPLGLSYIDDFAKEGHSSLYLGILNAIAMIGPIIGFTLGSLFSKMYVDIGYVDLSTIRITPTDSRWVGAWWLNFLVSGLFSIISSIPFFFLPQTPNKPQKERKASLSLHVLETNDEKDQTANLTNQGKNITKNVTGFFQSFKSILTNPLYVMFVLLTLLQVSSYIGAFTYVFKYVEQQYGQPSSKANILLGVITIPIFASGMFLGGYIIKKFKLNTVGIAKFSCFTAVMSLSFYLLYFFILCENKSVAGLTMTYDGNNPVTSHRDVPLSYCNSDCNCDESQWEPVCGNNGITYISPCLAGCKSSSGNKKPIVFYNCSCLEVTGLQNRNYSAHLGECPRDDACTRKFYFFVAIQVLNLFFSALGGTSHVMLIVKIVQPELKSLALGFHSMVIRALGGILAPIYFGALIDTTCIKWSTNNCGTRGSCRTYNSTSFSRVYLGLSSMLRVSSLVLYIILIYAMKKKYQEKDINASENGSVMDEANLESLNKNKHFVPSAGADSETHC
Procedure, shortened: (§1)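 Individual hepatic OATP transporters were over-expressed in CHO or HEK293 cells: rat rOatp1a1, rOatp1a4 and rOatp1b2, and human hOATP1B1, hOATP1B3 and hOATP2B1. Substrate uptake is expressed as fold difference relative to the wild-type parental line. Rosuvastatin/pravastatin served as positive control and midazolam as negative control in each assay.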

[2] = target: T2, OATP1B3 (Homo sapiens, UniProt Q9NPD5); assay: Drug uptake by human hepatic OATP1B3 transporter expressed in HEK293 cells at 10 uM relative to wild-type HEK293 cells; type: ADME, cell-based; conditions: HEK293 cells expressing OATP1B3, read-out: FC; procedure, shortened: as §1
T2 sequence (Q9NPD5 whole entry): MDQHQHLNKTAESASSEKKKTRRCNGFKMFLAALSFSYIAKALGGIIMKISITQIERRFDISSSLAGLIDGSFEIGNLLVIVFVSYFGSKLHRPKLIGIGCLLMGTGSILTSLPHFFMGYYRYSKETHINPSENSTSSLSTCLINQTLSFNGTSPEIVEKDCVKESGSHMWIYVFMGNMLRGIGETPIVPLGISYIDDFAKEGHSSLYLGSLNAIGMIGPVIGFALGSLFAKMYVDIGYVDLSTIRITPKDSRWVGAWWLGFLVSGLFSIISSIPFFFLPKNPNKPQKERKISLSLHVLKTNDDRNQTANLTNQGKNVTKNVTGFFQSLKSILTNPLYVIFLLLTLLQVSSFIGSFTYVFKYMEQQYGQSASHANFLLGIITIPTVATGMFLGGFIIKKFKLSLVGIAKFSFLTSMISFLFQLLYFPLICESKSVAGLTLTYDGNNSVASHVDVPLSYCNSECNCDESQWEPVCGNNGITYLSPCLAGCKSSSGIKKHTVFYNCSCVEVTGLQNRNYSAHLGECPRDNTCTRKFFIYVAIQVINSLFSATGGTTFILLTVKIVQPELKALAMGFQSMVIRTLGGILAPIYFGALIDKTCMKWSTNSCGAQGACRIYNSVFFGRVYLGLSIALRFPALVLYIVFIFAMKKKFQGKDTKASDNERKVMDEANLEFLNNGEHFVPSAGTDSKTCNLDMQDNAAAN

[3] = test system: Hepatocyte; assay: Drug uptake in sandwich-cultured human hepatocytes assessed per mg of protein at 1 uM in presence of rifamycin SV; type: ADME, cell-based
Procedure, shortened: (§2)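 Rat or human hepatocytes were cultured in sandwich configuration with a Matrigel overlay and compound uptake was measured. Active uptake was assessed by inhibition with the pan-OATP inhibitor rifamycin SV. Rosuvastatin/pravastatin served as positive control and midazolam as negative control.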

[4] = Lipophilicity, log D of the compound at pH 7.4 by shake flask method; type: physicochemical; conditions: buffer
Procedure, shortened: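 Log D at pH 7.4 by shake flask.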

[5] = test system: Cavia porcellus; assay: Hypolipidemic activity in chow fed Hartley guinea pig assessed as reduction of LDL level administered orally for 7 days measured on day 8 after 2 hrs post dose; type: functional; conditions: po
Procedure, shortened: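 Guinea pigs were dosed daily for seven days and sacrificed 2 h after the final dose. Plasma LDL was measured and reported as mean ± SEM % change from the control group, n = 8/group.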

[6] = Fraction unbound in human plasma at 0.5 ug/ml; type: ADME, cell-free
Procedure, shortened: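 Unbound fraction in rat, dog or human plasma, measured at a drug concentration of 0.5 μg/mL.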

[7] = target: T3, OATP1A4 (Rattus norvegicus, UniProt O35913); assay: Drug uptake by rat hepatic OATP1A4 transporters expressed in CHO cells at 1 uM relative to wild type CHO cells; type: ADME, cell-based; conditions: CHO cells expressing rat OATP1A4, read-out: FC; procedure, shortened: as §1
T3 sequence (O35913 whole entry): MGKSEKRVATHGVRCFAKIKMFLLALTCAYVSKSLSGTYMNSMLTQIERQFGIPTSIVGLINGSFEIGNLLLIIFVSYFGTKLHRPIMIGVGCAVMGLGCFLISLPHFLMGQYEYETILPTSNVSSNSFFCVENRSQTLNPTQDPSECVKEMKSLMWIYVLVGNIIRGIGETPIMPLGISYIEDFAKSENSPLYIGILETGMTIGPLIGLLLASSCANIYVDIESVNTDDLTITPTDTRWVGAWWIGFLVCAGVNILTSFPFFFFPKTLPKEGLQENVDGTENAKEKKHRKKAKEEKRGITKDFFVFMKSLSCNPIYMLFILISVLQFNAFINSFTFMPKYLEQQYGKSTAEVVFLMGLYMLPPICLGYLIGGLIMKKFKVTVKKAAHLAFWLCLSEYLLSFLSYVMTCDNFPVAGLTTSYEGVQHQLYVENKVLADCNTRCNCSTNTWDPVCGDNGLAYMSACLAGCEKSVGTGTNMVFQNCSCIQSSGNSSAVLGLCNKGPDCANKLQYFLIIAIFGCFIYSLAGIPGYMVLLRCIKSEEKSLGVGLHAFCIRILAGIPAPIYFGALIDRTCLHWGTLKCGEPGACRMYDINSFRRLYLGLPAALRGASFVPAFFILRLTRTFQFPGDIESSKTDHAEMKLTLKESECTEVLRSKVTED

[8] = test system: Hepatocyte; assay: Drug uptake in sandwich-cultured human hepatocytes assessed per mg of protein at 1 uM; type: ADME, cell-based; procedure, shortened: as §2
[9] = target: T2, OATP1B3; assay: Drug uptake by human hepatic OATP1B3 transporter expressed in HEK293 cells at 1 uM relative to wild-type HEK293 cells; type: ADME, cell-based; conditions: HEK293 cells expressing human OATP1B3, read-out: FC; procedure, shortened: as §1
[10] = test system: L6; assay: Selectivity ratio of IC50 for cholesterol synthesis in rat L6 cells to IC50 for cholesterol synthesis in rat hepatocytes

Row | SMILES | uptake ratio at 10 µM [1] | uptake ratio at 10 µM [2] | Drug uptake [3] [%] | logD [4] | ED50 [5] [mg/kg] | fraction unbound at 0.5 ug/ml [6] | uptake ratio at 1 µM [7] | Drug uptake [8] [pmol/min/mg] | uptake ratio at 1 µM [9] | Ratio IC50 [10]
1 | CC(C)c1nc(N(C)S(C)(=O)=O)nc(-c2ccc(F)cc2)c1/C=C/[C@@H](O)C[C@@H](O)CC(=O)O [ROSUVASTATIN] | 69.6 | 11.1 | 85 | 1.01 | 13.5 | 0.17 | 8.6 | 8 | 3.7 | 830
2 | Cc1ncc2n1-c1ccc(Cl)cc1C(c1ccccc1F)=NC2 [MIDAZOLAM] | 0.9 | 1.1 | – | – | – | – | 0.93 | – | 0.9 | –
3 | Cc1ccc(CNC(=O)c2nn(-c3ccc(F)cc3)c(CC[C@@H](O)C[C@@H](O)CC(=O)O)c2C(C)C)cc1 | 18.4 | 5 | 78 | 0.24 | 3.6 | 0.051 | 2.7 | 7.8 | 11.1 | 810
4 | CC[C@H](C)C(=O)O[C@H]1C[C@H](O)C=C2C=C[C@H](C)[C@H](CC[C@@H](O)C[C@@H](O)CC(=O)O)[C@H]21 [PRAVASTATIN] | 223 | 32.8 | – | – | 73.3 | – | 1.5 | – | 13 | –
5 | O=C([O-])C[C@H](O)C[C@H](O)CCn1c(-c2ccc(F)cc2)nc(C(=O)NCc2cccc(F)c2)c1C1CC1.[Na+] | 84.9 | 36.4 | 97 | 0.51 | 5.9 | 0.29 | 4.4 | 1.5 | 34.5 | 4440
